# S1P1 ag-PAM – S1P1 agonists and agonism potentiators, primary screen, cell-based, primary and confirmation screens, CRE-bla reporter; Sphingosine 1-phosphate receptor 1 (Homo sapiens), P21453; activation, % at 9.5 µM; S1P1 CRE-bla cells, forskolin, beta-lactamase FRET, potentiator mode; S1P1 agonist co-added at EC20, 2 nM; 100% = saturating reference agonist, 0% = basal; 56,000 compounds, 0.57% hits;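 active = activation above a cutoff set at the mean activation of all tested compounds plus 3 SD, cut at about 54% in these data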;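 note: forskolin at 4 µM as EC80 and the EC20 agonist is SEW2871; 100% = SEW2871 at its EC100 plus forskolin at EC80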
# M1 agonist – M1 muscarinic receptor agonists, primary screen, CHO-M1 cells, Fluo-4 calcium, agonist mode | AID 626, 2007 | Fluo-4 calcium fluorescence; hits give high values | B-score at 10 µM | 64,000 compounds, 3% hits;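 active = fluorescence rise, raw or as B-score row- and column-corrected plate score, outside the 99.7% band of its plate's samples, either direction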
# M1 antagonist – antagonists of rat M1 muscarinic receptor; Muscarinic acetylcholine receptor M1 (Rattus norvegicus), P08482; CHO-M1 cells, Fluo-4 calcium, ACh EC80 antagonist mode; hits give low values; B-score at 10 µM; 64,000 compounds, 3.4% hits; AID 628, 2007;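 active = calcium fluorescence response, raw or row-and-column corrected B-score, differing from the plate sample mean either way at a set confidence level, mostly lower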
# S1P3 ag – human S1P3 receptor agonists, primary screen, cell-based, primary and confirmation, NFAT-BLA reporter | Sphingosine 1-phosphate receptor 3 (Homo sapiens), Q99500 | S1P3 NFAT-BLA reporter cells, agonism, FRET ratio; relative to 1 µM S1P, basal subtracted | activation, % at 4.5 µM | 60,000 compounds, 0.1% hits | AID 373, 2006;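 active = activation above the screen-wide mean plus 3 SD, cut at about 4.5% in these data, passing the limit was not always enough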
#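 Assay system: CHO cells stably expressing human S1P3, Gα16 and NFAT-β-lactamase reporter. Timing: overnight plating, 4 h compound 37 °C, 2 h substrate RT. Signal: β-lactamase FRET emission ratio 460/535 nm. Measure: percent activation versus median 1 µM S1P response, basal-subtracted, per plate. Repeats: primary screen single test, confirmation screen in triplicate.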
# D1 mod – D1 CRE-luciferase signal change, two-sided – cell-based, HEK293 D1, dopamine EC30, D1 allosteric modulator project, primary screen. D(1A) dopamine receptor (Homo sapiens), P21728. dopamine EC30 potentiation; actives deviate in either direction. B-score at 10 µM. 58,000 compounds, 5.9% hits;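 active = luminescence count or its row- and column-corrected plate score outside the 99.7% band of the plate's sample wells, on either side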
# Target sequence (P21728 whole entry, looked up): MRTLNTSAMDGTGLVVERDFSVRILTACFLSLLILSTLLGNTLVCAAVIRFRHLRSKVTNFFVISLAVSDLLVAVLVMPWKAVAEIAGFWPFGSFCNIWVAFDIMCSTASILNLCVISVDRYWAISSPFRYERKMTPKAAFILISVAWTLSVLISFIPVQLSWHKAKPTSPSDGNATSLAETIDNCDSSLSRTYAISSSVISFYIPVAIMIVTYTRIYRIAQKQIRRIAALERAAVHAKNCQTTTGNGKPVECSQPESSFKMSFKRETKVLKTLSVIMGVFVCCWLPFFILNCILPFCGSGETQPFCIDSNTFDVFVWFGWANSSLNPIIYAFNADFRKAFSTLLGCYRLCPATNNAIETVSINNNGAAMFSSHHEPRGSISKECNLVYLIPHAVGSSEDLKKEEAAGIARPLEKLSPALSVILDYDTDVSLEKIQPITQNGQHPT
# D1 PAM confirm – D1 receptor positive allosteric modulators, retest, confirmation, cell-based, HEK293 D1, CRE-luciferase, duplicate. AID 642, 2007. 2,200 compounds, 88% hits. luminescence at 10 µM. dopamine EC30 potentiation; hits give high values. shares compounds with D1 mod;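 active = luminescence in either of two replicates above the same-plate mean plus 3 SD of the low-dose dopamine control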
# D1 no dopamine – D1 receptor agonism without dopamine, confirmation, mechanism study for D1 allosteric modulator project, cell-based, HEK293 D1, CRE-luciferase, secondary assay 1; luminescence, no dopamine; hits give high values; 1,900 compounds, 0.8% hits; shares compounds with D1 mod; AID 646, 2007; luminescence at 10 µM; in the data active = luminescence above about 3900
# Isoprot counter – counter-screen for D1 modulators: isoproterenol response in HEK293 cells; shares compounds with D1 mod; HEK293 D1 CRE-luciferase, isoproterenol EC30 counter-screen; calls only at 10 µM; 2,200 compounds, 63% hits;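 active = luminescence in either replicate above plate mean of wells with a partly effective reference agonist dose plus 3 SD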;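 note: isoproterenol raises cAMP through native beta-adrenoceptor Gs so signal bypasses D1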
# Starred values were filed as active, the others as inactive; i = inactive; nt = no result given; + = active, no number. In the library only some 11% were active in any assay of this set; here they are far more common.
SMILES,S1P1 ag-PAM,M1 agonist,M1 antagonist,S1P3 ag,D1 mod,D1 PAM confirm,D1 no dopamine,Isoprot counter
CCCCOc1ccc(/C=c2\sc3ncnn3c2=O)cc1,-21,-0.56,-0.064,0,2.7*,11772*,2228,+
CCc1nc(NC(C)C)c2oc3ccccc3c2n1,nt,-1.5,-0.7,nt,22*,7576*,nt,+
CSc1nc2ccccc2n1C(=O)Oc1ccccc1,-14,0.1,0.034,-2,9.4*,12420*,1516,+
O=C(Nc1ccc2c(c1)OCCO2)c1ccc(NC(=O)C2CCCO2)cc1 (stereo not given),nt,-0.49,-0.029,nt,-0.063,nt,nt,nt
CNC(=O)N(C1=NCC(C)(C)S1)c1ccc(F)c(Cl)c1,-16,0.15,0.55,-1,11*,25560*,1876,+
Cc1cccc(-c2c3c(=O)n(C)c(=O)n(C)c3c3cccnn23)c1,-9,-0.2,-0.63,22,22*,23480*,1672,+
CCN1CCN(CCC(=O)Nc2ccccc2OC)CC1,17,0.43,0.67,1,-0.55,nt,nt,nt
CCOC(=O)c1nn(-c2ccccc2C)c(=O)c(C#N)c1C,nt,0.61,-0.0077,nt,3.1*,9504*,nt,i
CCOC(=O)N1CCC(NC(=O)c2cc(C(=O)Nc3ccc(OC)c(OC)c3)ccc2CO)CC1,-8,0.31,0.49,-1,-0.2,nt,nt,nt
O=C(N1CCOCC1)N(CCN1CCOCC1)Cc1cccc(Cl)c1,14,0.16,0.72,0,-0.56,nt,nt,nt
O=C(c1ccccc1)c1nc[nH]c1C(=O)Nc1ccccn1,-52,0.64,-0.42,1,4.6*,9124*,2104,i
O=S(=O)(Nc1nc2ccccc2nc1NCc1ccco1)c1cccs1,4,0.22,0.36,-1,8.4*,15532*,1652,+
O=C(O)Cn1ncc2c1-c1ccoc1CC2,-8,-0.55,-0.8,0,nt,nt,nt,nt
O=c1oc2cc(O)ccc2c2c1CCCC2,-16,-0.37,-0.26,-1,1.9,nt,nt,nt
CCc1ccc(NC(=O)CSc2nnc(Cn3c(=O)sc4ccccc43)n2C)cc1,-2,-0.95,0.017,-1,nt,nt,nt,nt
CN(CC(=O)Nc1ccc(C#N)cc1)Cc1ccc(Cl)cc1,17,-0.89,0.1,1,0.47,nt,nt,nt
CCCSc1nsc(SCCC)c1C(N)=O,-17,-0.0053,-0.55,-1,4.4*,9628*,1436,i
COCCN1CN(S(=O)(=O)c2ccccc2)c2nc3ccccc3nc21,8,-1.1,1.3,0,6.6*,9164*,1496,+
Cc1nc(SCCO)c2oc3ccccc3c2n1,-57,0.41,0.47,-1,7.3*,10060*,nt,+
Nc1nnc(-c2ccco2)s1,-15,0.16,-0.36,0,0.75,nt,nt,nt
COc1cc2c(cc1OC)-c1cc(NC3CCCCCC3)nc(=O)n1CC2,-55,0.31,1.2,1,4*,20748*,2368,+
O=C(N1CCOCC1)C(F)(F)C(F)(F)C(F)(F)C(F)(F)C(=O)N1CCOCC1,-12,-0.16,0.45,0,-0.3,nt,nt,nt
CC(=O)c1cc(C#N)c(SCC(=O)OC(C)(C)C)nc1C,-4,-0.72,0.0098,-1,3.4*,10808*,1660,i
